Results: ChEMBL document CHEMBL4699574, “Discovery of Ketone-Based Covalent Inhibitors of Coronavirus 3CL Proteases for the Potential Therapeutic Treatment of COVID-19” (J Med Chem, 2020)

Columns and labels:
[1] = system: SARS-CoV; assay: Antiviral activity against SARS COV-1 infected in monkey vero 76 cells assessed as reduction in virus-induced cytopathic effect measured after 66 hrs by neutral red method or cell titer glo-based luminescence assay; type: functional, organism-based; settings: Severe acute respiratory syndrome-related coronavirus
[2] = Reversible inhibition of SARS coronavirus Urbani 3CL protease(9985 to 10902) using TAMRA-SITSAVLQSGFRKMK(DABCYL)-OH as substrate measured for 10 mins by FRET assay
How it was run: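 SARS CoV-1 3CLpro FRET assay; each value calculated from at least eight data points, with at least two independent determinations.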

[3] = Permeability of compound in human Caco-2 cells; type: ADME, cell-based
[4] = system: SARS coronavirus Urbani; assay: Irreversible inhibition of SARS coronavirus Urbani 3CL protease (9985 to 10902) assessed as first order inhibition rate constant (Kobs/I ratio) using TAMRA-SITSAVLQSGFRKMK(DABCYL)-OH as substrate measured for 10 mins by FRET assay
How it was run: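 SARS CoV-1 3CL protease activity was monitored by a FRET read-out. Irreversible, time-dependent inactivation was expressed as kobs/I. Each value was calculated from at least eight data points, with at least two independent determinations.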

SMILES	EC50 [1] [µM]	IC50 [2] [µM]	permeability [3]	K [4] [M⁻¹ s⁻¹]
COc1cccc2[nH]c(C(=O)N[C@@H](CC(C)(C)C)C(=O)N[C@@H](C[C@@H]3CCNC3=O)C(=O)CO)cc12	10	0.007	Impermeable	
COc1cccc2[nH]c(C(=O)N(C)[C@@H](CC(C)C)C(=O)N[C@@H](C[C@@H]3CCNC3=O)C(=O)CO)cc12	19	0.083	Impermeable	
COc1cccc2[nH]c(C(=O)N[C@@H](CC3CCCCC3)C(=O)N[C@@H](C[C@@H]3CCNC3=O)C(=O)CO)cc12	14	0.044	Impermeable	
CCCC[C@H](NC(=O)c1cc2c(OC)cccc2[nH]1)C(=O)N[C@@H](C[C@@H]1CCNC1=O)C(=O)CO	10	0.02	Impermeable	
COc1cccc2[nH]c(C(=O)N[C@@H](CC(C)C)C(=O)N[C@@H](C[C@@H]3CCNC3=O)C(=O)COC(=O)c3ccc(Cl)cc3O)cc12				11500
CC(C)C[C@H](NC(=O)[C@H]1CCCO1)C(=O)N[C@@H](C[C@@H]1CCNC1=O)C(=O)COC(=O)c1c(Cl)cccc1Cl				5830
